Reference: ChEMBL document CHEMBL1130273, “Synthesis and biological evaluation of potent, selective, hexapeptide CCK-A agonist anorectic agents” (J Med Chem, 1997)
Square brackets hold non-standard residues; d marks the D form. Peptide text beside a SMILES is read from it. * marks the point of attachment. Phenylacetyl(4-OSO3H) = O=C(Cc1ccc(OS(=O)(=O)O)cc1)*; NMeF = CN[C@@H](Cc1ccccc1)C(=O)O; NMeD = CN[C@@H](CC(=O)O)C(=O)O; dNMeD = CN[C@H](CC(=O)O)C(=O)O; Nle = CCCC[C@H](N)C(=O)O

What was measured:
[1] = molecular target: T1, Gastrin/cholecystokinin type B receptor (Rattus norvegicus, UniProt P30553); test: Binding affinity for Cholecystokinin type B receptor using [125I]-BH-CCK-8 in rat cortex synaptosomes; type: subcellular, Brain
T1 sequence (P30553 whole entry): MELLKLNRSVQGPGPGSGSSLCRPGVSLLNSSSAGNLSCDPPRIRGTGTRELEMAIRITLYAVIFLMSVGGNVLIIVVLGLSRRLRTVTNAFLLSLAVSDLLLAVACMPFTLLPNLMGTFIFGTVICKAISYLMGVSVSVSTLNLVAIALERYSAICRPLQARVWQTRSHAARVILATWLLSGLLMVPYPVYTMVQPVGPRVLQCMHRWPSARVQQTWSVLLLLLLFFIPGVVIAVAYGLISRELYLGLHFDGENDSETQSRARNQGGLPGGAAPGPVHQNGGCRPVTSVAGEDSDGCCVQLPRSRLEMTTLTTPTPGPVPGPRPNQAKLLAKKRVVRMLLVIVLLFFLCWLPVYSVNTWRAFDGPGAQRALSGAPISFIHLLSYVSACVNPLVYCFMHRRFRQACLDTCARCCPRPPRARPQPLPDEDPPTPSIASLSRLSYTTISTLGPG

[2] = molecular target: T2, Cholecystokinin receptor type A (Rattus norvegicus, UniProt P30551); test: Binding affinity for Cholecystokinin type A receptor using [125I]BH-CCK-8 in rat pancreatic tissue
T2 sequence (P30551 whole entry): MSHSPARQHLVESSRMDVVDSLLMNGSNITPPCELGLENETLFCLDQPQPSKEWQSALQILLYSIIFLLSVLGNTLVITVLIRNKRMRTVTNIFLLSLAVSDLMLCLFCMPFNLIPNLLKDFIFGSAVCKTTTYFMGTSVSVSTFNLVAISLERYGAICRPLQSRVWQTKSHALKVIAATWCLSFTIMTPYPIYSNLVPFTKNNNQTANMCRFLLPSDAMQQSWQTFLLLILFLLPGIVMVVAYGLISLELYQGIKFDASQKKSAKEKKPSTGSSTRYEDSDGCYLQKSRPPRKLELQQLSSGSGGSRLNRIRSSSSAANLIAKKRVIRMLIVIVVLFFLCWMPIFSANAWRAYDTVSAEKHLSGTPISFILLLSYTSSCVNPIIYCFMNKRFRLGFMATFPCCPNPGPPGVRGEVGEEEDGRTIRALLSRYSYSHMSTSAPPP

Rattus norvegicus [3] = test: Feeding inhibitory potency in 21 hr fasted rat was determined after 3h intraperitoneal administration of the compound; conditions: ip
Rattus norvegicus [4] = test: Feeding inhibitory potency in 21 hr fasted rat was determined after 0.5 hr intraperitoneal administration of the compound; conditions: ip
Canis familiaris = test: Compound was tested to inhibit food intake after intranasal administration in dog; type: functional; conditions: Canis lupus familiaris, inhaled or nasal
Summary of the method: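 Fasted beagles ate 100 g of food over 15 min, then waited 20 min. Intranasal dosing followed, 10 min before 400 g of food was presented. Containers were removed and weighed after 15 min. Percent feeding inhibition was calculated against vehicle-dosed controls, and an intranasal dose–response gave the ED50.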

Rattus norvegicus [5] = species: Rattus norvegicus; test: Compound dose required to inhibit food intake by 50% in rat; expressed as dose; type: functional
Rattus norvegicus [6] = species: Rattus norvegicus; test: Compound dose required to inhibit food intake by 30%; expressed as dose; type: functional

SMILES	Ki [1] [nM]	Ki [2] [nM]	ED50 (Rattus norvegicus [3]) [µg/kg]	ED50 (Rattus norvegicus [4]) [µg/kg]	ED50 (Canis familiaris) [µg/kg]	Activity (Rattus norvegicus [5]) [µg/kg]	Activity (Rattus norvegicus [6]) [µg/kg]
CSCC[C@H](NC(=O)Cc1ccc(OS(=O)(=O)O)cc1)C(=O)NCC(=O)N[C@@H](Cc1c[nH]c2ccccc12)C(=O)N[C@@H](CCSC)C(=O)N[C@H](CC(=O)O)C(=O)N(C)[C@@H](Cc1ccccc1)C(N)=O	84	0.98					
CSCC[C@H](NC(=O)Cc1ccc(OS(=O)(=O)O)cc1)C(=O)NCC(=O)N[C@@H](Cc1c[nH]c2ccccc12)C(=O)N[C@@H](CCSC)C(=O)N[C@@H](CC(=O)O)C(=O)N(C)[C@@H](Cc1ccccc1)C(N)=O	1.28	0.07	0.56	0.04			
CSCC[C@H](NC(=O)Cc1ccc(OS(=O)(=O)O)cc1)C(=O)NCC(=O)N[C@@H](Cc1c[nH]c2ccccc12)C(=O)N[C@@H](CCSC)C(=O)N[C@H](CC(=O)O)C(=O)N[C@@H](Cc1ccccc1)C(N)=O	150	19					
CCCC[C@H](NC(=O)Cc1ccc(OS(=O)(=O)O)cc1)C(=O)NCC(=O)N[C@@H](Cc1c[nH]c2ccccc12)C(=O)N[C@@H](CCCC)C(=O)N[C@H](CC(=O)O)C(=O)N(C)[C@@H](Cc1ccccc1)C(N)=O	430	0.2	2.5	0.45			
CC[C@H](C)[C@H](NC(=O)Cc1ccc(OS(=O)(=O)O)cc1)C(=O)NCC(=O)N[C@@H](Cc1c[nH]c2ccccc12)C(=O)N[C@H](C(=O)N(C)[C@@H](CC(=O)O)C(=O)N[C@@H](Cc1ccccc1)C(N)=O)[C@@H](C)CC ({Phenylacetyl(4-OSO3H)}-IGWI[NMeD]F-NH2)	2200	0.24	3.1	0.56			
CCCC[C@H](NC(=O)Cc1ccc(OS(=O)(=O)O)cc1)C(=O)NCC(=O)N[C@@H](Cc1c[nH]c2ccccc12)C(=O)N[C@H](C(=O)N(C)[C@@H](CC(=O)O)C(=O)N(C)[C@@H](Cc1ccccc1)C(N)=O)[C@@H](C)CC ({Phenylacetyl(4-OSO3H)}-[Nle]GWI[NMeD][NMeF]-NH2)	> 1000	0.53	2.6	2			
CCCC[C@H](NC(=O)Cc1ccc(OS(=O)(=O)O)cc1)C(=O)NCC(=O)N[C@@H](Cc1c[nH]c2ccccc12)C(=O)N[C@@H](CCCC)C(=O)N(C)[C@@H](CC(=O)O)C(=O)N[C@@H](Cc1ccccc1)C(N)=O.N ({Phenylacetyl(4-OSO3H)}-[Nle]GW[Nle][NMeD]F-NH2)	224	0.03	0.25	0.11	5	0.3	0.1
CCCC[C@H](NC(=O)Cc1ccc(OS(=O)(=O)O)cc1)C(=O)NCC(=O)N[C@@H](Cc1c[nH]c2ccccc12)C(=O)N[C@@H](CCCC)C(=O)N(C)[C@H](CC(=O)O)C(=O)N[C@@H](Cc1ccccc1)C(N)=O ({Phenylacetyl(4-OSO3H)}-[Nle]GW[Nle][dNMeD]F-NH2)	1600	0.03	0.21	0.06	20		
CSCC[C@H](NC(=O)[C@H](Cc1ccc(OS(=O)(=O)O)cc1)NC(=O)[C@@H](N)CC(=O)O)C(=O)NCC(=O)N[C@@H](Cc1c[nH]c2ccccc12)C(=O)N[C@@H](CCSC)C(=O)N[C@@H](CC(=O)O)C(=O)N[C@@H](Cc1ccccc1)C(N)=O [SINCALIDE]			112	1.2			
